PMC12541606 (Acta Pharmaceutica Sinica. B, 2025)
Numbered stars: 1 amine (or outer) side, 2 acyl side, 3 side chain; on linkers, the order of the positions; unused ones are H or OH. Bridge positions count the residues as written; N and C are the ends. Square brackets hold non-standard residues; d marks the D form. Peptide text beside a SMILES is read from it. I, II: the chains in the order shown. * marks the point of attachment. X1 = O=C([C@H](CCCCn1nnc2c1-c1ccccc1N([*:3])Cc1ccccc1-2)N[*:1])[*:2]; Dolaproine = CO[C@@H]([C@@H]1CCCN1)[C@@H](C)C(=O)O; Tyr(SO2F) = N[C@@H](Cc1ccc(OS(=O)(=O)F)cc1)C(=O)O; Dil = CC[C@H](C)[C@H](NC)[C@@H](CC(=O)O)OC; PABC = O=C(OCc1ccc(N[*:1])cc1)[*:2]; X2 = C[C@@H](N*)[C@@H](O)c1ccccc1; Cit = NC(=O)NCCC[C@H](N)C(=O)O; Suc = O=C(CCC(=O)[*:2])[*:1]; NMeV = CN[C@H](C(=O)O)C(C)C; AEEA = NCCOCCOCC(=O)O

What was measured:
Format in all cases: cell-based
MDA-MB-468 cells = test: Cell viability test; settings: 72 h, CCK-8
tubulin = test: Immunofluorescent imaging of tubulin organization; settings: MDA-MB-468 cells, 0 to 10 μmol/L, 24 h
caspase-3 = test: Western blotting of cleaved caspase-3; settings: MDA-MB-468 cells, 24 h, 37 °C
Procedure, shortened: (§1)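 MDA-MB-468 cells were seeded and grown 24 h at 37 °C, 5% CO2. PDC test compound was diluted from a 20 mmol/L stock to final 0, 0.1, 0.5, 1, 5 and 10 μmol/L and applied for 24 h. Cells were lysed in RIPA buffer with protease inhibitors and run on SDS-PAGE. Blots were probed for caspase-3, cleaved caspase-3, PARP and β-actin, detected by ECL and quantified by densitometry.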

[1] = test system: poly ADP-ribose polymerase (PARP); test: Western blotting of cleaved PARP; settings: MDA-MB-468 cells, 24 h, 37 °C
Procedure, shortened: as §1

Row | SMILES | area under the dose-response curve (AUC) (MDA-MB-468 cells) | tubulin signal (in words) (tubulin) | cleavage product of caspase-3, fold relative to untreated controls (caspase-3) | cleavage product of PARP, fold relative to untreated controls [1]
1 | CC[C@H](C)[C@@H]([C@@H](CC(=O)N1CCC[C@H]1[C@H](OC)[C@@H](C)C(=O)N[C@H](C)[C@@H](O)c1ccccc1)OC)N(C)C(=O)[C@@H](NC(=O)[C@H](C(C)C)N(C)C(=O)OCc1ccc(NC(=O)[C@H](CCCNC(N)=O)NC(=O)[C@@H](NC(=O)CCC(=O)N2Cc3ccccc3-c3nnn(CCCC[C@H](NC(=O)COCCOCCNC(=O)COCCOCCNC(=O)[C@@H]4CSCC(=O)N[C@H](Cc5ccccc5)C(=O)NCC(=O)N[C@@H](CC(=O)O)C(=O)N[C@@H](Cc5ccccc5)C(=O)N[C@@H]([C@@H](C)CC)C(=O)N[C@@H](CCCNC(=N)N)C(=O)N[C@@H](CCCNC(=N)N)C(=O)N[C@@H](CC(C)C)C(=O)N[C@@H](C(C)C)C(=O)N5CCC[C@H]5C(=O)N[C@@H](CCCNC(=N)N)C(=O)N[C@@H](CC(C)C)C(=O)N4)C(N)=O)c3-c3ccccc32)C(C)C)cc1)C(C)C [NP-N7-MMAE] (I: {CH2CO}-[dF]GDFIRRLVPRLC[AEEA][AEEA][X1]-NH2 / II: V[Cit][PABC][NMeV]V[Dil][Dolaproine]-X2; linker I:16-II:N via Suc; thioether I:N-I:13) | 433.7 | progressive, concentration-dependent reduction in tubulin signal | – | –
2 | CC[C@H](C)[C@@H]([C@@H](CC(=O)N1CCC[C@H]1[C@H](OC)[C@@H](C)C(=O)N[C@H](C)[C@@H](O)c1ccccc1)OC)N(C)C(=O)[C@@H](NC(=O)[C@H](C(C)C)N(C)C(=O)OCc1ccc(NC(=O)[C@H](CCCNC(N)=O)NC(=O)[C@@H](NC(=O)CCC(=O)N2Cc3ccccc3-c3nnn(CCCC[C@H](NC(=O)COCCOCCNC(=O)COCCOCCNC(=O)[C@@H]4CSCC(=O)N[C@H](Cc5ccccc5)C(=O)N[C@@H](Cc5ccc(OS(=O)(=O)F)cc5)C(=O)N[C@@H](CC(N)=O)C(=O)N[C@@H](C)C(=O)N[C@@H](Cc5ccccc5)C(=O)N5CCC[C@H]5C(=O)N[C@@H](C(C)C)C(=O)N[C@@H](CCCNC(=N)N)C(=O)N[C@@H](Cc5ccc(O)cc5)C(=O)N[C@@H](CC(C)C)C(=O)N[C@@H](CCCCN)C(=O)N[C@@H](CCCNC(=N)N)C(=O)N[C@@H](Cc5c[nH]c6ccccc56)C(=O)N4)C(N)=O)c3-c3ccccc32)C(C)C)cc1)C(C)C [CP-N9-MMAE] (I: {CH2CO}-[dF][Tyr(SO2F)]NAFPVRYLKRWC[AEEA][AEEA][X1]-NH2 / II: V[Cit][PABC][NMeV]V[Dil][Dolaproine]-X2; linker I:17-II:N via Suc; thioether I:N-I:14) | 215.2 | progressive, concentration-dependent reduction in tubulin signal | – | –
3 | CC[C@H](C)[C@@H]([C@@H](CC(=O)N1CCC[C@H]1[C@H](OC)[C@@H](C)C(=O)N[C@H](C)[C@@H](O)c1ccccc1)OC)N(C)C(=O)[C@@H](NC(=O)[C@H](C(C)C)N(C)C(=O)OCc1ccc(NC(=O)[C@H](CCCNC(N)=O)NC(=O)[C@@H](NC(=O)CCC(=O)N2Cc3ccccc3-c3nnn(CCCC[C@H](NC(=O)COCCOCCNC(=O)COCCOCCNC(=O)[C@@H]4CSCC(=O)N[C@H](Cc5ccccc5)C(=O)N[C@@H](Cc5ccc(OS(=O)(=O)F)cc5)C(=O)N[C@@H](CC(N)=O)C(=O)N[C@@H](C)C(=O)N[C@@H](Cc5ccccc5)C(=O)N5CCC[C@H]5C(=O)N[C@@H](C(C)C)C(=O)N[C@@H](CCCNC(=N)N)C(=O)N[C@@H](Cc5ccc(O)cc5)C(=O)N[C@@H](CC(C)C)C(=O)N[C@@H](CCCCN)C(=O)N[C@@H](CCCCN)C(=O)N[C@@H](Cc5c[nH]c6ccccc56)C(=O)N4)C(N)=O)c3-c3ccccc32)C(C)C)cc1)C(C)C [CP-N1-MMAE] (I: {CH2CO}-[dF][Tyr(SO2F)]NAFPVRYLKKWC[AEEA][AEEA][X1]-NH2 / II: V[Cit][PABC][NMeV]V[Dil][Dolaproine]-X2; linker I:17-II:N via Suc; thioether I:N-I:14) | 173.3 | progressive, concentration-dependent reduction in tubulin signal | 5 fold | 1.5 fold
